Measured values of several laboratories.
Lines come from different studies, so protocols differ.
Cell line: THP-1

Cn1c(-c2nnc(NC(=O)c3cc4c([nH]c5ccccc54)c(-c4ccccc4)n3)s2)cc2ccccc21  IC50 (cell growth or viability, MTT; 72 h): 14200 nM
CC(C)(C)NCC(O)c1cc(O)cc(O)c1 (centres unmarked)  IC50 (TNF-α release, inhibitor; 17 h, LPS-stimulated): 2180 nM
COc1cccc2c1C(=O)c1c(O)c3c(c(O)c1C2=O)C[C@@](O)(C(=O)CO)C[C@@H]3O[C@H]1C[C@H](N)[C@H](O)[C@H](C)O1  IC50 (cell growth or viability, MTT; 72 h): 3250 nM
CNCC(O)c1ccc(O)c(O)c1 (racemic)  IC50 (TNF-α release, inhibitor; 17 h, LPS-stimulated): 150 nM
CCn1c(-c2nnc(NC(=O)c3cc4c([nH]c5ccccc54)c(-c4cc(OC)c(OC)c(OC)c4)n3)s2)cc2ccccc21  IC50 (cell growth or viability, MTT; 72 h): 40200 nM
O=C(/C=C/C=C/c1ccc2c(c1)OCO2)N1CCCCC1  IC50 (cell growth or viability, MTT; 48 h): > 50 µg/mL
CC[C@@H](C)[C@H](N)C(=O)N1Cc2ccccc2C1  IC50 (cell growth or viability, ATP luminescence): 1700 nM
C#CCSc1nc(Sc2nnnn2-c2ccccc2)c2nnn(Cc3ccc(OC)cc3)c2n1  IC50 (cell growth or viability, MTS; 6 days): 2520 nM
COc1ccc(-c2nc(C(=O)Nc3nnc(-c4cc5ccccc5n4C)s3)cc3c2[nH]c2ccccc23)cc1  IC50 (cell growth or viability, MTT; 72 h): 14400 nM
COc1cc(/C=C/C(=O)CC(=O)/C=C/c2ccc(O)c(OC)c2)ccc1O  IC50 (cell growth or viability, MTT; 48 h): 24 µg/mL
NCCc1c[nH]cn1  IC50 (TNF-α release, inhibitor; 17 h, LPS-stimulated): 1890 nM
Cl.NCc1ccc(-c2nc(-c3ccc(Oc4ccc(C(F)(F)F)cc4)cc3)no2)cc1  IC50 (cell growth or viability, LDH; 24 h): 4.4 µg/mL
COc1cc2nccc(Oc3ccc(NC(=O)C4(C(=O)Nc5ccc(F)cc5)CC4)cc3)c2cc1OC  IC50 (cell growth or viability, trypan blue; 72 h): 2920 nM
N[C@@H](CC(=O)N1CCN(C(c2ccc(F)cc2)c2ccc(F)cc2)CC1)C(=O)N1Cc2ccccc2C1  IC50 (cell growth or viability, ATP luminescence; 48 h): 2740 nM
O=C(Nc1nc2ccccc2n1CCN1CCOCC1)c1cccc([N+](=O)[O-])c1  IC50 (TNF-α release, inhibitor; 17 h, LPS-stimulated): 1120 nM
Cn1c(-c2nnc(NC(=O)c3cc4c([nH]c5ccccc54)c(-c4ccc(F)cc4)n3)s2)cc2ccccc21  IC50 (cell growth or viability, MTT; 72 h): 32800 nM
CCC(NC(C)C)C(O)c1ccc(O)c(O)c1 (centres unmarked)  IC50 (TNF-α release, inhibitor; 17 h, LPS-stimulated): 2070 nM
O=[N+]([O-])c1c[nH]nc1-c1nc(-c2ccc3oc4ccccc4c3c2)no1  IC50 (cell growth or viability, LDH; 24 h): 9.8 µg/mL
CCn1c(-c2nnc(NC(=O)c3cc4c([nH]c5ccccc54)c(-c4ccc(OC)cc4)n3)s2)cc2ccccc21  IC50 (cell growth or viability, MTT; 72 h): 48600 nM
Cc1ccc(S(=O)(=O)/C=C/C#N)cc1  IC50 (TNF-α release, inhibitor; 17 h, LPS-stimulated): 1220 nM
